Results from different studies.
Lines come from different studies, so protocols differ.
Target: Platelet-derived growth factor receptor beta (PDGFRB, Homo sapiens, UniProt P09619)

SMILES | assay | measurement | value
Cc1cc(Nc2cc3ncccc3c(N[C@@H]3C[C@H]4CC[C@@H](C3)N4CCC#N)n2)n[nH]1 | binding, competition with immobilised ligand | Kd | 68 nM
FC(F)(F)c1ccc(CNc2ccc(Cc3c[nH]c4ncc(Cl)cc34)cn2)cn1 | enzyme activity, inhibitor | IC50 | 8 nM
Cc1cnc(-c2ccc(-c3ccc(NC(=O)Nc4c(F)cc(F)cc4F)cc3F)c3c2C(=O)NC3)[nH]1 | binding, competition with immobilised ligand | Kd | 0.4 nM
Cc1ccc(NC(=O)c2ccc(C)c(C(F)(F)F)c2)cc1C#Cc1nn(C2CCC(O)CC2)c2ncnc(N)c12 (centres unmarked) | enzyme activity, inhibitor, radiometric | IC50 | > 10000 nM
CCN1CCN(Cc2ccc(C(=O)Nc3ccc(C)c(Oc4ccc5c(c4)CC(=O)N5)c3)cc2C(F)(F)F)CC1 | enzyme activity, inhibitor | IC50 | > 10000 nM
Cc1ccc(NC(=O)c2ccc(CN3CCS(=N)(=O)CC3)cc2)cc1Nc1nccc(-c2cccnc2)n1 | binding, competition with immobilised ligand | Kd | 19 nM
COc1ccc2c(Oc3ccc4c(C(=O)Nc5ccccc5N)cccc4c3)ccnc2c1 | enzyme activity, inhibitor | IC50 | 93 nM
C=CC(=O)Nc1cccc(CN2C(=O)N(c3c(Cl)c(OC)cc(OC)c3Cl)Cc3cnc(NCCCCN(CC)CC)nc32)c1 | binding, competition with immobilised ligand | Kd | 480 nM
